From ChEMBL document CHEMBL3244301, “Novel analgesic-antiinflammatory salicylates” (J Med Chem, 1978)
In brackets after ≈: the same amount, converted by molar mass. Activity calls are given as the source filed them. The calls are words filed in the database; no cut-off is given here.

Tested on: Rattus norvegicus
Test: Toxicity in rat assessed as intestinal perforating ulcer at 1024 mg/kg, po
Type: organism-based
Set-up: dose 1024 mg/kg, route oral
Settings: in vivo
In the case of `CC(=O)Oc1ccccc1C(=O)O` [ASPIRIN], the Activity is reported as “Non-toxic”.

Tested on: Rattus norvegicus
Test: Toxicity in rat assessed as gastric hemorrhage at 256 mg/kg, po
Type: organism-based, Stomach
Set-up: dose 256 mg/kg, route oral
Settings: in vivo
With `O=C(O)c1cc(-c2ccc(F)cc2F)ccc1O` [DIFLUNISAL] the Activity was “Non-toxic”.

Molecular target: Cyclooxygenase (Homo sapiens) (UniProt P35354+P23219)
Test: not given
Settings: not given
Compound `O=C(O)c1cc(-c2ccc(F)cc2F)ccc1O` [DIFLUNISAL] has an ED50 of 0.6 µg/mL (≈ 2.4 µM). Work on `CC(=O)Oc1ccc(-c2ccc(F)cc2)cc1C(=O)O` [FLUFENISAL] yielded an ED50 of 10 µg/mL (≈ 36.5 µM). For `CC1=C(CC(=O)O)c2cc(F)ccc2/C1=C\c1ccc([S+](C)[O-])cc1` (centres undefined) [SULINDAC], the ED50 was “inactive”. With `CC(=O)Oc1ccccc1C(=O)O` [ASPIRIN] the ED50 was 13 µg/mL (≈ 72.2 µM).

Tested on: Rattus norvegicus
Test: Toxicity in po dosed rat assessed as gastric hemorrhage
Type: organism-based, Stomach
Settings: in vivo
`CC(C)Cc1ccc(C(C)C(=O)O)cc1` (centres undefined) [IBUPROFEN] gave an ED50 of less than 16 mg/kg. Work on `CC(=O)Oc1ccc(-c2ccc(F)cc2)cc1C(=O)O` [FLUFENISAL] yielded an ED50 greater than 512 mg/kg. Compound `COc1ccc2c(c1)c(CC(=O)O)c(C)n2C(=O)c1ccc(Cl)cc1` [INDOMETHACIN] has an ED50 of 5.4 mg/kg. Work on `CC1=C(CC(=O)O)c2cc(F)ccc2/C1=C\c1ccc([S+](C)[O-])cc1` (centres undefined) [SULINDAC] yielded an ED50 of 27 mg/kg. In the case of `CC(=O)Oc1ccccc1C(=O)O` [ASPIRIN], the ED50 is reported as 81 mg/kg.

Tested on: Rattus norvegicus
Test: Analgesic activity in po dosed rat assessed as inhibition of yeast-induced inflammatory pain
Type: functional
Settings: not given
`CC(C)Cc1ccc(C(C)C(=O)O)cc1` (centres undefined) [IBUPROFEN] gave an ED50 of 2.6 mg/kg. `O=C(O)c1cc(-c2ccc(F)cc2F)ccc1O` [DIFLUNISAL] showed an ED50 of 4.6 mg/kg. Work on `CC(=O)Oc1ccc(-c2ccc(F)cc2)cc1C(=O)O` [FLUFENISAL] yielded an ED50 of 35 mg/kg. `COc1ccc2c(c1)c(CC(=O)O)c(C)n2C(=O)c1ccc(Cl)cc1` [INDOMETHACIN] showed an ED50 of 2.2 mg/kg. Compound `CC1=C(CC(=O)O)c2cc(F)ccc2/C1=C\c1ccc([S+](C)[O-])cc1` (centres undefined) [SULINDAC] has an ED50 of 1.7 mg/kg. `CC(=O)Oc1ccccc1C(=O)O` [ASPIRIN] gave an ED50 of 87 mg/kg.

Tested on: Rattus norvegicus
Test: Toxicity in po dosed rat assessed as intestinal perforating ulcer
Type: organism-based
Settings: in vivo
In the case of `CC(C)Cc1ccc(C(C)C(=O)O)cc1` (centres undefined) [IBUPROFEN], the ED50 is reported as less than 256 mg/kg. Compound `O=C(O)c1cc(-c2ccc(F)cc2F)ccc1O` [DIFLUNISAL] has an ED50 of 520 mg/kg. `CC(=O)Oc1ccc(-c2ccc(F)cc2)cc1C(=O)O` [FLUFENISAL] showed an ED50 greater than 512 mg/kg. `COc1ccc2c(c1)c(CC(=O)O)c(C)n2C(=O)c1ccc(Cl)cc1` [INDOMETHACIN] gave an ED50 of 5.2 mg/kg. With `CC1=C(CC(=O)O)c2cc(F)ccc2/C1=C\c1ccc([S+](C)[O-])cc1` (centres undefined) [SULINDAC] the ED50 was 69 mg/kg.

Tested on: not listed separately
Test: Drug excretion in human urine after 96 hrs
Type: ADME, tissue-based
Settings: read-out: Drug excretion
Work on `O=C(O)c1cc(-c2ccc(F)cc2F)ccc1O` [DIFLUNISAL] yielded a dose excreted at 96 h of 95%.

Tested on: Rattus norvegicus
Test: Analgesic activity in po dosed rat assessed as inhibition of adjuvant-induced arthritis pain
Type: functional
Settings: not given
For `CC(C)Cc1ccc(C(C)C(=O)O)cc1` (centres undefined) [IBUPROFEN], the ED50 was 28 mg/kg. Work on `O=C(O)c1cc(-c2ccc(F)cc2F)ccc1O` [DIFLUNISAL] yielded an ED50 of 10.4 mg/kg. `CC(=O)Oc1ccc(-c2ccc(F)cc2)cc1C(=O)O` [FLUFENISAL] gave an ED50 of 40 mg/kg. In the case of `COc1ccc2c(c1)c(CC(=O)O)c(C)n2C(=O)c1ccc(Cl)cc1` [INDOMETHACIN], the ED50 is reported as 0.27 mg/kg. `CC1=C(CC(=O)O)c2cc(F)ccc2/C1=C\c1ccc([S+](C)[O-])cc1` (centres undefined) [SULINDAC] gave an ED50 of 0.55 mg/kg. In the case of `CC(=O)Oc1ccccc1C(=O)O` [ASPIRIN], the ED50 is reported as 78 mg/kg.

Tested on: not listed separately
Test: Plasma concentration in human at 500 mg, po after 2 hrs
Settings: not given
`O=C(O)c1cc(-c2ccc(F)cc2F)ccc1O` [DIFLUNISAL] gave a concentration at 2 h of 99 µg/mL.

Tested on: Canis familiaris
Test: Analgesic activity in po dosed dog knee joint pain model
Type: functional
Settings: Canis lupus familiaris
`O=C(O)c1cc(-c2ccc(F)cc2F)ccc1O` [DIFLUNISAL] showed an ED50 of 24 mg/kg. For `COc1ccc2c(c1)c(CC(=O)O)c(C)n2C(=O)c1ccc(Cl)cc1` [INDOMETHACIN], the ED50 was 1.7 mg/kg. Compound `CC1=C(CC(=O)O)c2cc(F)ccc2/C1=C\c1ccc([S+](C)[O-])cc1` (centres undefined) [SULINDAC] has an ED50 of 45 mg/kg. For `CC(=O)Oc1ccccc1C(=O)O` [ASPIRIN], the ED50 was 68 mg/kg.

Tested on: Rattus norvegicus
Test: Antipyretic activity in po dosed rat
Type: functional
Settings: not given
In the case of `CC(C)Cc1ccc(C(C)C(=O)O)cc1` (centres undefined) [IBUPROFEN], the ED50 is reported as 5.9 mg/kg. `O=C(O)c1cc(-c2ccc(F)cc2F)ccc1O` [DIFLUNISAL] showed an ED50 of 27.8 mg/kg. In the case of `CC(=O)Oc1ccc(-c2ccc(F)cc2)cc1C(=O)O` [FLUFENISAL], the ED50 is reported as 160 mg/kg. Compound `COc1ccc2c(c1)c(CC(=O)O)c(C)n2C(=O)c1ccc(Cl)cc1` [INDOMETHACIN] has an ED50 of 1.8 mg/kg. `CC1=C(CC(=O)O)c2cc(F)ccc2/C1=C\c1ccc([S+](C)[O-])cc1` (centres undefined) [SULINDAC] showed an ED50 of 2.9 mg/kg. Work on `CC(=O)Oc1ccccc1C(=O)O` [ASPIRIN] yielded an ED50 of 40 mg/kg.

Tested on: Rattus norvegicus
Test: Antiinflammatory activity against carrageenan-induced foot edema in rat administered via gastric gavage
Type: functional
Settings: po
In short: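 Rats, six per dose level, received drug as an aqueous suspension by gastric gavage before carrageenan-induced foot edema was measured. The highest dose given was 400 mg/kg.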
Compound `CCCCOC(=O)Oc1ccc(-c2ccc(F)cc2F)cc1C(=O)O` has an ED50 of 12 mg/kg. For `O=C(O)c1cc(-c2c(F)c(F)c(F)c(F)c2F)ccc1O`, the ED50 was 20 mg/kg. Compound `CCOC(=O)Oc1ccc(-c2ccc(F)cc2F)cc1C(=O)O` has an ED50 of 30 mg/kg. For `CCCCOC(=O)Oc1ccc(-c2ccc(F)cc2)cc1C(=O)O`, the ED50 was 25 mg/kg. Compound `O=C(O)c1cc(F)ccc1O` has an ED50 of 120 mg/kg. Work on `O=C(O)c1cccc(F)c1O` yielded an ED50 of 90 mg/kg. In the case of `O=C(O)c1cc(-c2cccc(F)c2)ccc1O`, the ED50 is reported as 40 mg/kg. `CC(=O)Oc1ccc(-c2ccccc2)cc1C(=O)O` showed an ED50 of 170 mg/kg. For `O=C(O)c1cc(-c2ccccc2F)ccc1O`, the ED50 was 20 mg/kg. With `CC(=O)Oc1c(F)cccc1C(=O)O` the ED50 was 281 mg/kg. Work on `Cc1cc(F)ccc1-c1ccc(O)c(C(=O)O)c1` yielded an ED50 of 76 mg/kg. In the case of `O=C(O)c1cc(-c2ccccc2)ccc1O`, the ED50 is reported as 54 mg/kg. `O=C(O)c1ccc(-c2ccccc2)cc1O` gave an ED50 of 150 mg/kg. `CC(=O)Oc1cc(C(F)(F)F)ccc1C(=O)O` [TRIFLUSAL] gave an ED50 of 155 mg/kg. `O=C(O)c1ccc(-c2ccc(F)cc2)cc1O` gave an ED50 of 400 mg/kg. Compound `O=C(O)c1cc(-c2ccc(F)cc2F)ccc1O` [DIFLUNISAL] has an ED50 of 9.8 mg/kg. Work on `CC(=O)Oc1ccc(-c2ccc(F)cc2)cc1C(=O)O` [FLUFENISAL] yielded an ED50 of 24 mg/kg. `O=C(O)c1cc(-c2ccc(C(F)(F)F)cc2)ccc1O` gave an ED50 of 50 mg/kg. `Cc1cc(-c2ccccc2)cc(C(=O)O)c1O` gave an ED50 of 60 mg/kg. With `O=C(O)c1cc(-c2ccccc2)cc(F)c1O` the ED50 was 110 mg/kg. In the case of `CC(=O)Oc1ccccc1C(=O)O` [ASPIRIN], the ED50 is reported as 89 mg/kg. For `O=C(O)c1cc(-c2ccc(F)cc2)ccc1O`, the ED50 was 14 mg/kg. In the case of `O=C(O)c1cc(-c2ccc(I)cc2)ccc1O`, the ED50 is reported as 120 mg/kg. For `O=C(O)c1cccc(-c2ccccc2)c1O`, the ED50 was 130 mg/kg. In the case of `CC(=O)Oc1ccc(-c2ccc(F)cc2F)cc1C(=O)O`, the ED50 is reported as 27 mg/kg. `Cc1cc(-c2ccc(F)cc2)cc(C(=O)O)c1O` gave an ED50 of 60 mg/kg. In the case of `O=C(O)c1ccc(F)cc1O`, the ED50 is reported as 400 mg/kg. For `O=C(O)c1cc(-c2ccc(Cl)cc2)ccc1O`, the ED50 was 24 mg/kg. For `O=C(O)c1ccccc1O` [SALICYLIC ACID], the ED50 was 77 mg/kg.

Tested on: Rattus norvegicus
Test: Antiinflammatory activity against carrageenan-induced foot edema in rat at 400 mg/kg administered via gastric gavage
Type: functional, organism-based
Set-up: dose 400 mg/kg
Settings: not given
In short: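 Carrageenan-induced foot edema in rats. Drugs were given as an aqueous suspension by gastric gavage to six rats at each dose level.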
For `CCCc1cc(-c2ccc(F)cc2)cc(C(=O)O)c1O`, the Activity was “inactive”. With `O=C(O)c1cccc(-c2ccc(Cl)cc2)c1O` the Activity was “inactive”. In the case of `O=C(O)c1cc(-c2ccccc2)c(Cl)cc1O`, the Activity is reported as “inactive”. In the case of `O=C(O)c1c(O)cccc1F`, the Activity is reported as “inactive”. In the case of `O=C(O)c1ccc(C(F)(F)F)cc1O`, the Activity is reported as “inactive”. For `COc1cc(-c2ccc(O)c(C(=O)O)c2)ccc1F`, the Activity was “inactive”. In the case of `O=C(O)c1cc(C2CCCCC2)ccc1O`, the Activity is reported as “inactive”. With `O=C(O)c1c(O)cccc1-c1ccccc1` the Activity was “inactive”. With `Cc1cc(-c2ccc(O)c(C(=O)O)c2)ccc1F` the Activity was “inactive”.

Tested on: not listed separately
Test: Plasma concentration in human at 250 mg, po after 2 hrs
Settings: not given
`O=C(O)c1cc(-c2ccc(F)cc2F)ccc1O` [DIFLUNISAL] showed a concentration at 2 h of 30 µg/mL.
